Measured values published in ChEMBL document CHEMBL4477187, “Macrolides from a Marine-Derived Fungus, Penicillium meleagrinum var. viridiflavum, Showing Synergistic Effects with Fluconazole against Azole-Resistant Candida albicans” (2016).
In brackets after ≈: the same amount, converted by molar mass.

Assays:
Assay type in all cases: functional
Candida albicans [1] = test: Antifungal activity against fluconazole/itraconazole/voriconazole-resistant Candida albicans clinical isolate J2-36 incubated for 48 hrs by microdilution assay; details: isolate J2-36, 48 h
How it was run: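 Clinical isolate grown 48 h at 37 °C with test compound alone, tested up to […] μg/mL. MIC read as lowest concentration giving ≥90% growth reduction versus drug-free control.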

Candida albicans [2] = test: Antifungal activity against fluconazole/itraconazole/voriconazole-resistant Candida albicans clinical isolate J2-36 incubated for 48 hrs in presence of fluconazole by checkerboard microdilution assay; details: isolate J2-36, 48 h
How it was run: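 Test compound combined with fluconazole against the clinical isolate, 48 h at 37 °C. Combination MIC taken as lowest concentration giving ≥90% growth reduction versus drug-free control.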

Candida albicans [3] = test: Antifungal activity against fluconazole/itraconazole/voriconazole-resistant Candida albicans clinical isolate J2-36 assessed as fractional inhibitory concentration in presence of fluconazole incubated for 48 hrs by checkerboard microdilution assay
How it was run: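 FICA per test compound = MIC in combination with fluconazole / MIC alone. Clinical isolate incubated 48 h at 37 °C. Each MIC = lowest concentration giving ≥90% growth reduction versus drug-free control.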

Question: For `CCCCC[C@@H]1CC[C@H](C)CCCCC(=O)N(C)[C@@H](Cc2ccc(OCCO)cc2)C(=O)O1`, which MIC (Candida albicans [1]) is on record?
Answer: Its MIC is 2 µg/mL (≈ 4.33 µM).

Question: What about the MIC (Candida albicans [2]) of the same compound?
Answer: Its MIC is 0.0016 µg/mL.

Question: What about the Ratio (Candida albicans [3]) of the same compound?
Answer: Its Ratio is 0.00078.

Question: What does the source list for `CCCCCCC[C@@H]1CC[C@H](C)CCCCC(=O)N(C)[C@@H](Cc2ccc(OCCO)cc2)C(=O)O1`?
Answer: MIC (Candida albicans [1]): > 32 µg/mL; MIC (Candida albicans [2]): 0.5 µg/mL; Ratio (Candida albicans [3]): <0.016

Question: `CCC[C@H](O)C[C@@H]1CC[C@H](C)CCCCC(=O)N(C)[C@@H](Cc2ccc(OCC(O)C(C)(C)O)cc2)C(=O)O1` (some centres not stated) was tested. Which MIC (Candida albicans [1]) did it give?
Answer: Its MIC is > 32 µg/mL.

Question: What about the MIC (Candida albicans [2]) of the same compound?
Answer: The MIC was 0.5 µg/mL.

Question: What about the Ratio (Candida albicans [3]) of the same compound?
Answer: Its Ratio is <0.016.

Question: With `OC(Cn1cncn1)(Cn1cncn1)c1ccc(F)cc1F` [FLUCONAZOLE] as the compound, how does the MIC (Candida albicans [1]) read?
Answer: Its MIC is > 64 µg/mL.

Question: `CCCCC[C@@H]1CC[C@H](C)CCCCC(=O)N(C)[C@@H](Cc2ccc(OCC=C(C)C)cc2)C(=O)O1` was tested. Which MIC (Candida albicans [1]) did it give?
Answer: The MIC was > 32 µg/mL.

Question: And the MIC (Candida albicans [2])?
Answer: Its MIC is 1 µg/mL.

Question: What about the Ratio (Candida albicans [3]) of the same compound?
Answer: Its Ratio is <0.031.

Question: For `CCC[C@@H]1CC[C@H](C)CCCCC(=O)N(C)[C@@H](Cc2ccc(OCCO)cc2)C(=O)O1`, which MIC (Candida albicans [1]) is on record?
Answer: The MIC was 16 µg/mL (≈ 36.9 µM).

Question: And the MIC (Candida albicans [2])?
Answer: The MIC was 0.125 µg/mL.

Question: What about the Ratio (Candida albicans [3]) of the same compound?
Answer: The Ratio was 0.0078.

Question: For `CCC[C@H](O)C[C@@H]1CC[C@H](C)CCCCC(=O)N(C)[C@@H](Cc2ccc(OCCO)cc2)C(=O)O1`, which MIC (Candida albicans [1]) is on record?
Answer: The MIC was 1 µg/mL (≈ 2.09 µM).

Question: And the MIC (Candida albicans [2])?
Answer: Its MIC is 0.0078 µg/mL.

Question: What about the Ratio (Candida albicans [3]) of the same compound?
Answer: Its Ratio is 0.0078.

Question: `C[C@@H]1CCCCC(=O)N(C)[C@@H](Cc2ccc(OCCO)cc2)C(=O)O[C@H](C[C@H](C)O)CC1` was tested. Which MIC (Candida albicans [1]) did it give?
Answer: Its MIC is 8 µg/mL (≈ 17.8 µM).

Question: What about the MIC (Candida albicans [2]) of the same compound?
Answer: Its MIC is 0.031 µg/mL.

Question: And the Ratio (Candida albicans [3])?
Answer: The Ratio was 0.0039.
